Measurements collected from several papers.
Compare with care: the assays were run in different laboratories.
Target: Mitogen-activated protein kinase kinase kinase 1 (MAP3K1, Homo sapiens, UniProt Q13233)

Compound | test | conditions | quantity | result
Nc1ncnc2occ(-c3ccc(NC(=O)Nc4cc(C(F)(F)F)ccc4F)cc3)c12 | cell-free assay, inhibitor | 20 µM | remaining signal | 6.9%
CN(C)C(=O)Cn1cc(-c2nc([C@@](C)(c3ccc(-c4cnc(N)nc4)cc3)C3CC3)no2)cn1 | cell-free assay, competition with immobilised ligand | 1 µM | remaining binding | 90%
COc1cc(Nc2cnc(C#N)c(O[C@H](C)CN(C)C)n2)ncc1-c1cnn(C)c1 | enzyme activity, inhibitor, radiometric | 1 µM | remaining activity | 92%
Cn1c(=O)n(-c2ccc(C(C)(C)C#N)cc2)c2c3cc(-c4cnc5ccccc5c4)ccc3ncc21 | enzyme activity, inhibitor | 10 µM | remaining activity | 67%
Cc1ccc(C(=O)Nc2ccc(CN3CCN(C)CC3)c(C(F)(F)F)c2)cc1C#Cc1cnc2cccnn12 | enzyme activity, inhibitor | 23.5 nM | remaining activity | 82%
CS(=O)(=O)NCC[C@H](NC(=O)c1cncc2c1cnn2-c1ccc(F)cc1)c1ccnc(S(C)(=O)=O)c1 | cell-free assay, competition with immobilised ligand | 1 µM | remaining binding | 100%
CC1CCCN1c1nccc(-c2cnn3ncccc23)n1 (stereo not shown) | binding | 1 µM | remaining binding | 87%
Oc1cccc(-c2nc(N3CCOCC3)c3oc4ncccc4c3n2)c1 | enzyme activity, inhibitor | 10 µM | remaining activity | 97%
CC(C)(O)[C@H]1CC[C@H](Nc2ccc3ncc(-c4cccc(C(F)(F)F)c4)n3n2)CC1 | enzyme activity, inhibitor | 1 µM | remaining activity | 99%
CC(C)(C)c1nc(-c2cccc(NS(=O)(=O)c3c(F)cccc3F)c2F)c(-c2ccnc(N)n2)s1 | enzyme activity, inhibitor, radiometric | 1 µM | remaining activity | 84%
Cc1sc(C(=O)NC2COC2)cc1-n1cc(NC(=O)Nc2c(F)cccc2Cl)cn1 | enzyme activity, inhibitor | 10 µM | remaining activity | 94.5%
CN(C)C(=O)Cn1cc(-c2nc(C3(c4ccc(-c5cnc(N)nc5)cc4)CC3)no2)cn1 | cell-free assay, competition with immobilised ligand | 1 µM | remaining binding | 77%
FC(F)(F)Oc1cccc(-c2cnc3ccc(-c4ccncc4)nn23)c1 | enzyme activity, inhibitor, radiometric | 1 µM | activity vs control | 94%
O=C(Nc1cnn(-c2csc(C(=O)NC3COC3)c2)c1)Nc1c(F)cccc1Cl | enzyme activity, inhibitor | 5 µM | remaining activity | 98.7%
CC(C)(C)c1nc2c(s1)c1nc(N)ncc1c1ccc(NS(=O)(=O)c3c(F)cccc3F)c(F)c12 | enzyme activity, inhibitor, radiometric | 1 µM | remaining activity | 90%
COc1cc(/C=C/C(=O)CC(=O)/C=C/c2ccc(O)c(OC)c2)ccc1O | enzyme activity, inhibitor | 1 µM | activity vs control | 89%
